NR2E3 ag-1 – activates human photoreceptor nuclear receptor NR2E3; Q9Y5X4; GST-NR2E3/biotin-RetCOR TR-FRET, 1536-well; inhibition of corepressor binding, % at 4.78 µM; actives 0.12% (n = 320,000);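 active = percent inhibition above the cutoff of mean plus 3 SD of all tested compounds, set per screening campaign, cut at about 20% in these data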;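 note: 0% = DMSO wells and 100% = biotin wells as full block of FRET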
Target sequence (Q9Y5X4 whole entry, looked up): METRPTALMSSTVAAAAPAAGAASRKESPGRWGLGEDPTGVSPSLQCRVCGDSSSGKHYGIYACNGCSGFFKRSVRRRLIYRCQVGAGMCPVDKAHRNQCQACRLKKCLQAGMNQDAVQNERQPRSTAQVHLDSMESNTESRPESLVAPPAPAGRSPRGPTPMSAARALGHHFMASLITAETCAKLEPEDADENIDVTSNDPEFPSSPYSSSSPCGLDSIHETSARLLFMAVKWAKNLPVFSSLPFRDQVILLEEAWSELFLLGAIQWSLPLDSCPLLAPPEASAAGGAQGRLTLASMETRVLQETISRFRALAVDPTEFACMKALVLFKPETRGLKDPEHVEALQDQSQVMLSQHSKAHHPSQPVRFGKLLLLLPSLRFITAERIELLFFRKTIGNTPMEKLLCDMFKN
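Assay system: NR2E3–RetCOR corepressor complex. Quantity: 1.35 nM GST-NR2E3. Buffer or medium: pH 7.5 Tris-based buffer. Reagent: biotinylated RetCOR corepressor at 7 nM final. Schedule: 5 h at 4 °C. Detection: TR-FRET, emission read at 617 and 671 nm. Replicates: one well per compound, singlicate testing.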
PG9 Ab binder – small molecules binding HIV-1 gp120 antibody PG9 | TR-FRET gp120-PG9 antibody binding | inhibition, % at 6.7 µM | actives 0.43% (n = 360,000) | AID 624416; in the data active = inhibition above about 8.5%
NR2E3 ag-2 – agonists of human NR2E3 nuclear receptor. Q9Y5X4. CHO-S Gal4-NCOR/VP16-NR2E3 two-hybrid, luciferase. inhibition of corepressor binding, % at 3.98 µM. actives 0.35% (n = 360,000);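 active = inhibition above the mean of all tested compounds plus 3 SD, cut at about 70% in these data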;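 note: 0% = DMSO with NR2E3 transfected cells and 100% = cells lacking NR2E3 construct; higher means lower luciferase signal from less NR2E3 corepressor binding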
Rev-erbA mod – Rev-erb alpha (human) modulation. P20393. Rev-erbα–FITC-DNA binding, fluorescence polarization, 90 min. activity, % at 10 µM. actives 0.79% (n = 370,000). AID 1259318;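 active = activity above about 14%, limit read from the data; passing the limit was not always enough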;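 note: 0% = DMSO wells with 35 nM protein and 100% = DMSO wells with 750 nM protein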
Rev-erbA confirm – confirmation of modulators of human Rev-erb alpha DNA binding; shares compounds with Rev-erbA mod; activation, % at 25 µM; AID 1259319; Rev-erb alpha FITC-DNA binding, fluorescence polarization, 90 min; actives 61% (n = 3,000);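 active = activation at or above a set limit, or at least 3 SD above the negative control mean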;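 note: 0% = 35 nM protein with DMSO and 100% = 750 nM protein high control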
RORg counter – affects RORgamma DNA binding in a Rev-erb alpha counter-screen. shares compounds with Rev-erbA mod. purified RORgamma protein-FITC-DNA binding, fluorescence polarization. IC50, µM. actives 8% (n = 910);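 active = Compounds whose fitted half-maximal concentration for disrupting protein-DNA binding is below 10 micromolar; the record names Rev-erb in its text, so the target is in doubt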
Numbers without * were called inactive; i = inactive; . = no result given. Shown are actives, neighbours in structure and some others; about 1.4% of the full set was active somewhere.

SMILES | NR2E3 ag-1 | PG9 Ab binder | NR2E3 ag-2 | Rev-erbA mod | Rev-erbA confirm | others
COc1ccc(-c2cc3c(=O)n(CC(=O)NCc4ccc(Cl)cc4)ncn3n2)cc1 | -1.4 | -0.4 | -20.2 | 21.3* | 5.0
N#Cc1nc(-c2ccccc2Cl)oc1N1CCN(C(=O)c2ccco2)CC1 | 4.8 | 1.9 | 0.7 | 25.1* | 3.0
CC(C)(C)c1ccc(C(=O)NCC(=O)OCC(=O)c2ccc3c(c2)-c2ccccc2C3)cc1 | -0.1 | -1.6 | 1.3 | 25.9* | 8.1
Cc1ccc2nc(-c3cccnc3SCC(=O)N3c4ccccc4CC3C)[nH]c2c1 (stereo unspecified) | 2.4 | -0.5 | -35.3 | 32.7* | 19.6*
Cc1c(Cl)cc(C(C)C)c(O)c1CN1CCOCC1 | . | 1.0 | 13.5 | 42.4* | 43.0* | RORg counter=>40
COc1ccccc1N1CCN(C(=O)C2CCN(S(=O)(=O)c3ccc4c(c3)CC(C)N4C(=O)C3CC3)CC2)CC1 (stereo unspecified) | -0.6 | -0.3 | 10.7 | 1.6 | .
CCOC(=O)c1c(-c2ccccc2)csc1NC(=O)c1cc(S(=O)(=O)N2CCOCC2)ccc1C | -1.4 | -0.5 | -6.5 | 33.6* | 49.4* | RORg counter=>40
N#CCNC(=O)c1nn2c(C(F)(F)F)cc(-c3ccccc3)nc2c1Br | 0.3 | -0.7 | -10.2 | 56.7* | 31.2* | RORg counter=>40
Cc1nc(NCCc2ccc(Cl)cc2)c2nnn(Cc3ccccc3)c2n1 | -0.5 | -0.7 | -18.9 | 40.0* | 35.1* | RORg counter=i
Nc1ncc2c(n1)-c1cc(Cl)ccc1SC2 | 9.2 | 1.6 | 18.2 | 34.3* | -1.5
C=CCn1c(SCC(=O)NCc2ccco2)nc2sc(C)c(C)c2c1=O | 2.2 | 2.6 | -12.0 | -1.0 | .
O=C(CSc1nnc(-c2ccncc2)n1-c1ccccc1)Nc1ccc2c(c1)OCCO2 | . | . | . | -4.8 | .
Cc1cc(NC(=O)c2cccs2)cc(-c2nc3ncccc3o2)c1O | 2.6 | 0.7 | -6.2 | 71.3* | 67.5* | RORg counter=>40
COCCCN1C(=O)[C@H](CC(=O)NCCCN2CCCC2=O)[C@]2(C(=O)OC)CCCCC=C12 | . | . | . | 3.5 | .
Cc1ccc(C(=O)CNc2cccc([N+](=O)[O-])c2)cc1 | 0.6 | -3.3 | -3.3 | 14.6* | -1.6
CCn1c(=O)c(CCC(=O)NCC2CCCO2)c(C)c2c(C)nn(-c3ccc(C)cc3)c21 (stereo unspecified) | -1.2 | 4.4 | -38.2 | 19.5* | 2.4
CCCC(Oc1ccc(Br)cc1)c1nc2c3cc(OC)c(OC)cc3nc(=S)n2[nH]1 (stereo unspecified) | 0.0 | -0.1 | 9.2 | 46.8* | 39.5* | RORg counter=i
Cc1ccccc1C(=O)Nc1ccc(C(=O)NNC(=O)CCCOc2ccc(Cl)cc2Cl)cc1 | 2.7 | -0.3 | -15.7 | 0.0 | .
CCOC(=O)c1nn(-c2ccc(C)cc2)c(=O)cc1OCC(=O)Nc1ccc(OC)cc1 | 1.5 | -1.4 | 12.4 | -14.9 | .
COC(=O)c1ccc(NC(=O)c2ccc3c(c2)C(=O)N(C)C3=O)cc1 | 0.3 | -1.1 | -4.6 | 52.2* | 33.5* | RORg counter=>40
O=C(CCCn1c(=S)[nH]c2ccccc2c1=O)N1CCN(c2cccc(Cl)c2)CC1 | 0.6 | 3.0 | 2.1 | 26.1* | 56.8*
CC1CCCN(c2ccc([N+](=O)[O-])s2)C1 (stereo unspecified) | . | -4.5 | -16.2 | 30.8* | 15.4
Cc1ccccc1NC(=O)Nc1ccc2c(c1)C(=O)N(C)[C@H]1CC[C@H](CC(=O)NCC3CC3)O[C@@H]1CO2 | . | . | . | 29.8* | 14.3*
CCN1C(=O)/C(=C/c2ccc(N3CCCC3)cc2)NC1=S | -2.3 | -8.8 | 6.5 | 56.3* | 48.7* | RORg counter=>40
CCOC(=O)c1c(NC(=S)Nc2ccc(C)cc2)sc2c1CCC2 | 2.6 | -1.8 | -8.7 | 76.1* | 84.0* | RORg counter=>40
SMILES | NR2E3 ag-1 | PG9 Ab binder | NR2E3 ag-2 | Rev-erbA mod | Rev-erbA confirm | others
COc1ccc(Cc2nnc(NC(=O)C(C)C)s2)cc1 | 1.3 | 0.0 | -4.5 | 1.6 | .
COc1ccc(C(=O)Nc2ccccc2C(=O)NC(C(=O)NCc2ccco2)C(C)C)cc1 (stereo unspecified) | 1.9 | 1.0 | -21.4 | 15.3 | .
COc1ccc(NC(=O)N(C)[C@H]2C[C@H]3c4[nH]c5c(-c6cccc(C)c6)cccc5c4CCN3C(=O)[C@H]2[C@H](C)O)cc1 | . | . | . | -0.5 | .
Cc1ccc(-n2c(SCC(=O)Nc3ccc(OCc4ccccc4)cc3)nnc2-c2ccccc2)cc1 | . | . | . | -2.7 | .
N#Cc1c(-c2ccccc2)cc(C2CC2)nc1SCC(=O)O | -4.6 | -0.4 | -12.5 | -6.6 | .
S=c1nc(C2CC2)[nH]c2ccccc12 | 18.0 | 2.6 | 9.7 | 1.6 | .
O=C(OCCN1C(=O)c2cccc3c(N4CCOCC4)ccc(c23)C1=O)c1ccc(Cl)cc1 | -1.6 | -0.9 | -22.1 | 78.8* | 118.8* | RORg counter=>40
CCN(CC)c1ccc(C(=O)NNC(=O)CCl)cc1 | -3.4 | -3.0 | -9.7 | -8.6 | .
Cc1cccc(CCNC(=O)c2ccc3c(c2)ncn3C2CCCCC2)c1 | . | . | . | -6.1 | .
C=CCn1c(SCc2nc3ccccc3c(=O)[nH]2)nnc1-c1cc2cc(Cl)ccc2o1 | 1.1 | -1.2 | -7.3 | 25.9* | 30.0*
OC(c1cccc(Cl)c1)c1ncc(-c2ccc3ccccc3c2)[nH]1 (stereo unspecified) | . | -0.9 | -27.9 | -2.8 | .
CN1C(=O)c2cc(NS(C)(=O)=O)ccc2OC[C@H]2O[C@@H](CC(=O)NCc3ccc(-c4ccccc4)cc3)CC[C@@H]21 | . | . | . | 83.0* | 20.0*
Cc1ccc(-c2nc3ncccc3o2)cc1NC(=O)c1cccs1 | -4.0 | 1.7 | -6.3 | 2.9 | .
CCOC(=O)c1nn(-c2ccc(F)cc2)c(=O)cc1OCC(=O)Nc1ccc(F)c(F)c1 | -2.1 | -1.2 | 2.8 | 170.0* | 128.7* | RORg counter=i
CCS(=O)(=O)N1CCN(c2ncnc3sc(C)c(C)c23)CC1 | 2.3 | -0.2 | 7.1 | -0.7 | .
O=C(CSc1nc(-c2ccccc2F)nc2nc[nH]c12)Nc1c(Cl)cc(Cl)cc1Cl | -1.1 | -0.4 | . | 38.0* | 11.0
Cc1csc(NC(=O)c2cc3c(C)nn(Cc4ccccc4Cl)c3s2)n1 | -1.6 | 2.0 | -10.4 | 22.1* | 16.7*
Cc1cc(OCC(=O)Nc2ccccn2)c2c(C)c(C)c(=O)oc2c1 | 0.9 | -1.1 | -18.3 | 32.5* | 1.7
CCc1ccc(-c2cc(C(F)(F)F)n3nc(C(=O)Nc4c(C)nn(Cc5ccccc5C)c4C)cc3n2)s1 | 0.7 | . | 6.2 | . | .
CCOC(=O)[C@@]12CCCC3=C1N(CCC3)C(=O)[C@H]2CC(=O)NCCCCc1ccccc1 | . | . | . | 1.4 | .
O=c1c2ccccc2c(-c2ccccc2)nn1-c1cc(Cl)cc(Cl)c1 | 1.1 | -0.3 | 3.0 | 31.0* | 0.2
Nc1nc(Cl)cc(NCCc2ccc(O)cc2)n1 | 2.3 | -2.8 | 6.3 | 0.2 | .

Assay outcomes: PubChem, several laboratories
